Screening data as filed in PubChem.
This is a sample that favours compounds with a hit; in the whole collection about 1% have one here.
HePTP inh: inhibitors of human HePTP phosphatase, primary screen, biochemical, absorbance, leukemia target; AID 521, 2006; 0.64% of 110,000 active; recombinant HePTP phosphatase activity, OD absorbance; inhibition, % at 20 µM; Tyrosine-protein phosphatase non-receptor type 7 (Homo sapiens), P35236; in the data active = inhibition above about 50%;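 note: plate controls were vehicle for no effect and reference inhibitor for full effect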
FXIIa mix inh: human factor XIIa inhibitors, primary screen, biochemical, pooled compound mixtures, fluorogenic substrate | Coagulation factor XII (Homo sapiens), P00748 | purified FXIIa | inhibition, % at 5 µM | 0.2% of 62,000 active | AID 684, 2007;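 note: 0% = enzyme without compound and 100% = no enzyme blank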
Target sequence (P00748 20-372 limits assumed): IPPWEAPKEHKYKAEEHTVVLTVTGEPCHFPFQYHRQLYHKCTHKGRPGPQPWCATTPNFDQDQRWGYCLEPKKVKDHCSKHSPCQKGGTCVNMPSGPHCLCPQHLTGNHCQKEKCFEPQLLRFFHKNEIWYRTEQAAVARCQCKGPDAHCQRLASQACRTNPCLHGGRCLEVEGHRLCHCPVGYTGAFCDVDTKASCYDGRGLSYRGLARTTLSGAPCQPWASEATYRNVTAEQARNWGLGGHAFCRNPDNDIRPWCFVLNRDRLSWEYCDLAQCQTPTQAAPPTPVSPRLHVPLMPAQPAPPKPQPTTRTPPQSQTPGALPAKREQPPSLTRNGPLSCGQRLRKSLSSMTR
Target sequence (P00748 373-615 limits assumed): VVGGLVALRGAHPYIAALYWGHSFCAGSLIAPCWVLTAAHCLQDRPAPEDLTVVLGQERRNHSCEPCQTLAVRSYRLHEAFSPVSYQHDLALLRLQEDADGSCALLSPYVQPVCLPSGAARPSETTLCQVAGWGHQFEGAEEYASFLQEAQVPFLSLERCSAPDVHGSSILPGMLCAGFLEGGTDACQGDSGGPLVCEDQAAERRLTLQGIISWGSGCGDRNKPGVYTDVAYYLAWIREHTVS
AP ELISA ortho: alternative complement pathway inhibitors, primary screen, biochemical, ELISA, human serum, orthogonally pooled compounds. LPS-coated ELISA, C3 deposition; tested in compound mixtures. inhibition, % at 5 µM. 0.08% of 62,000 active. AID 1235, 2008;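 active = inhibition above 30% in each of the two pooled mixtures holding the compound, so the lower value exceeds 30%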;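 note: 0% = serum in Mg-EGTA without compound and 100% = EDTA serum blank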
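Medium: diluted human serum in Mg2+-EGTA GVB++. Assay system: human serum complement alternative pathway, C3 deposition onto LPS. Also added: Plate-bound LPS. Technique: Anti-C3 ELISA, OD 450 nm. Measure: percent inhibition. Incubation: 1 h at 37 °C. Dosing: 5 µM each compound, pools of ten, 50 µM per pool.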
FXIa inh mix: FXIa protease inhibitors in compound pools, primary screen, biochemical, 10-compound mixtures; Coagulation factor XI (Homo sapiens), P03951; purified FXIa, fluorogenic substrate, pooled mixtures; inhibition, % at 5 µM; 0.19% of 62,000 active; AID 680, 2007;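 note: each value is inhibition by a whole ten-compound pool holding the compound; 0% = enzyme with no mixture and 100% = wells lacking enzyme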
BAP1 inh: inhibitors of BAP1 deubiquitinase, primary screen, biochemical, Ub-AMC fluorescence, kinetic | calls only at 20 µM | Ubiquitin carboxyl-terminal hydrolase BAP1 (Homo sapiens), Q92560 | recombinant BAP1, Ub-AMC hydrolysis fluorescence kinetic; hits give low values | 0.48% of 72,000 active;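 active = activity remaining at or below 50% of control, provided the compound also passes the data quality filters; inactive = the rest, including low values that fail the filters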;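 note: 100% = DMSO wells rate and 0% = substrate alone blank rate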
Numbers without * were called inactive. Cut-off read from the data, not from the text of the source, unless noted: active = inhibition above about 20% (passing the limit was not always enough); inactive = the rest.

`Cc1ccc(C(=O)O)cc1-n1c(C)ccc1C` gave HePTP inh 103.9*.
`O=C(Nc1nccs1)c1cnccn1` gave HePTP inh 5.8, FXIIa mix inh 0.6, AP ELISA ortho 20.7, FXIa inh mix 5.7 and BAP1 inh inactive.
Screening COc1cc(/C=C2\SC(=S)NC2=O)ccc1OCC(=O)O returned HePTP inh -10.1.
`CCOc1ccc(NC(=O)c2ccc([N+](=O)[O-])o2)cc1` gave HePTP inh -0.3 and BAP1 inh inactive.
For O=C(NCCc1ccccc1)c1nn2c(c1Br)NC(c1cccs1)CC2C(F)(F)F (stereo unspecified) the results were HePTP inh -4.8.
For Cc1ccc(C)n1-c1ccc(Cl)cc1C(=O)O the results were HePTP inh 102.3*.
Screening COc1cccc(Oc2ccc(N)cn2)c1 returned HePTP inh -3.9, FXIIa mix inh 23.2*, AP ELISA ortho -0.3, FXIa inh mix -9.0 and BAP1 inh inactive.
For Cc1cc(C(=O)O)ccc1-n1c(C)ccc1C the results were HePTP inh 103.6*, FXIIa mix inh -0.4, AP ELISA ortho -1.1 and FXIa inh mix -4.4.
For CCOc1cccc(Oc2ccc(C(F)(F)F)cn2)c1 the results were HePTP inh 5.4, FXIIa mix inh 3.5, AP ELISA ortho 4.5, FXIa inh mix 11.1 and BAP1 inh inactive.
Cc1ccc2[nH]c(=O)c(C3=NN(C(=O)CCC(=O)O)C(c4ccccc4)C3)c(-c3ccccc3)c2c1 (stereo unspecified) was read as BAP1 inh inactive.
For CC1(C)CC(=O)C/C(=N/NC(=O)c2cc3ccccc3cc2O)C1 the results were HePTP inh -31.6.
Screening COc1cc([N+](=O)[O-])c(Cl)cc1-c1ccc(C2C3=C(CC(C)(C)CC3=O)OC3=C2C(=O)CC(C)(C)C3)o1 returned HePTP inh -1.2.
Nc1ccc(S(=O)(=O)O)c2cccc(O)c12 was read as HePTP inh 103.2*.
CCOc1cc([N+](=O)[O-])cc(/C=C2\SC(=S)N(C)C2=O)c1O was read as HePTP inh 65.6*.
O=C1NC(=S)NC(=O)C1=Cc1ccc(OCc2ccc3ccccc3c2)c(Br)c1 was read as HePTP inh 52.3*.
`Nc1ccc(O)c2c1C(=O)c1c(N)ccc(O)c1C2=O` gave HePTP inh 7.8.
For Cc1ccc(CNC(=O)CCC(=O)Nc2cc(Cl)ccc2C)cc1 the results were HePTP inh -2.7.
O=C(O)c1cc(N2C(=O)C3C4C=CC(O4)C3C2=O)ccc1Cl (stereo unspecified) was read as BAP1 inh inactive.
CC1(C)OC(=O)C(=Cc2ccc(I)o2)C(=O)O1 was read as HePTP inh 102.3*.
For COc1ccc(N2C(=O)CC(N3CCN(C(c4ccccc4)c4ccc(Cl)cc4)CC3)C2=O)cc1 (stereo unspecified) the results were HePTP inh 104.7*.
CCc1nnc(NC(=O)c2cnccn2)s1 was read as HePTP inh 10.9, FXIIa mix inh 1.6, AP ELISA ortho 4.4, FXIa inh mix 21.2* and BAP1 inh inactive.
Screening Cc1ccc(-c2ccccc2)n1-c1ccc(Cl)c(C(=O)O)c1 returned HePTP inh -8.9.
CCOC(=O)c1cc(-c2ccc(/C=N\n3cnnc3)o2)ccc1Cl was read as HePTP inh -5.8, FXIIa mix inh 13.8, AP ELISA ortho -29.5, FXIa inh mix 1.4 and BAP1 inh inactive.
Screening COCCN1C(=O)c2ccccc2C(C(=O)NCc2ccco2)C1c1c[nH]c2ccccc12 (stereo unspecified) returned HePTP inh 6.5, FXIIa mix inh 2.5, AP ELISA ortho 12.6, FXIa inh mix 3.0 and BAP1 inh inactive.
Screening Cc1cc(Cl)c2cc(C(=O)O)ccc2n1 returned HePTP inh -0.1.
`Cc1ccc(COc2ccc(C=C3C(=O)NC(=O)NC3=O)cc2Br)cc1` gave HePTP inh 3.5.
COCCN1C(=O)c2ccccc2C(C(=O)NCCCN2CCCC2)C1c1c[nH]c2ccccc12 (stereo unspecified) was read as HePTP inh 9.4, FXIIa mix inh 7.6, AP ELISA ortho 10.9, FXIa inh mix 37.0* and BAP1 inh inactive.
For Cc1ccc(C)n1-c1ccc(Cl)c(C(=O)O)c1 the results were HePTP inh 104.0*.
Screening COc1ccc(-c2nc(SC)n(C(=O)c3ccco3)n2)cc1 returned HePTP inh 4.6, FXIIa mix inh 4.2, AP ELISA ortho 0.5, FXIa inh mix 23.8* and BAP1 inh inactive.
O=c1cc(N2CCc3ccccc3C2)[nH]c(=O)n1C1CCCCC1 was read as HePTP inh 30.1, FXIIa mix inh 35.0*, AP ELISA ortho 7.2, FXIa inh mix 2.5 and BAP1 inh inactive.
O=C1N=C(N=Nc2c(O)[nH]c3ccccc23)S/C1=C/c1ccc(Br)cc1 was read as HePTP inh 103.4*.
`O=C(COc1ccc2ccccc2c1)NCc1ccccc1Cl` gave HePTP inh 4.0.
For Cc1cc(C)c(C)c(OCCCN2CCCC2)c1 the results were HePTP inh 3.4.
Screening O=c1cc(N2CCC(Cc3ccccc3)CC2)[nH]c(=O)n1C1CCCCC1 returned HePTP inh 2.3, FXIIa mix inh 3.1, AP ELISA ortho 12.7, FXIa inh mix -0.7 and BAP1 inh inactive.
CC1(C)Cc2c(sc3nc(SCCc4ccccc4)n(CCc4ccccc4)c(=O)c23)CO1 was read as HePTP inh -6.3.
`CCOc1cc(/C=C2/SC(=S)NC2=O)cc(Cl)c1OCc1ccc(Cl)cc1Cl` gave HePTP inh 84.1*.
For O=C(O)c1cc(-c2ccc(/C=N/n3cnnc3)o2)ccc1O the results were HePTP inh 102.8*.
For Cc1ccc(-c2ccccc2)n1-c1ccc(O)c(C(=O)O)c1 the results were HePTP inh 95.6*.
O=C1C(=Cc2ccc(I)o2)C(=O)c2ccccc21 was read as HePTP inh 78.2*.
`Brc1ccc(OCCCCCN2CCCCC2)cc1` gave HePTP inh -8.1.
For CC1CCc2c(sc(NC(=O)c3cccc(C(=O)O)c3)c2C(N)=O)C1 (stereo unspecified) the results were HePTP inh 102.6*.
`CC(C)(C)OC(=O)NC(Cc1c[nH]c2ccccc12)C(=O)NCc1ccccc1` (stereo unspecified) gave HePTP inh 0.6.
For O=C1C(=Cc2ccc(Sc3ccccc3)o2)C(=O)c2ccccc21 the results were HePTP inh 15.9.
`COc1cc(/C=C2/SC(=S)NC2=O)cc(Cl)c1OCc1cccc2ccccc12` gave HePTP inh 101.9*.
For Cc1ccc(C)n1-c1cc(C(=O)O)ccc1Cl the results were HePTP inh 102.6*.
